The subject of data set [1] is NUGC-3. Put plainly: Anticancer activity against human NUGC3 cells after 72 hrs by MTS/PMS assay. Conditions: NUGC-3, 72 h. The class given is functional, cell-based. Summed up: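 NUGC-3 gastric cancer cells seeded 4500/well, grown 24 h at 37 °C, 5% CO2, then exposed 72 h to a concentration series, duplicate wells per concentration, final DMSO ≤0.3%. Controls were actinomycin D 10 nM and 0.3% DMSO vehicle. Viability read colorimetrically by MTS/PMS. IC50 is the concentration giving 50% growth inhibition, reported as mean of triplicate wells from at least three experiments.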

For data set [2], the species on record is Bos taurus. As to the kind of experiment: Displacement of [3H]colchicine from bovine brain tubulin at 25 uM after 1 hr by scintillation counting.
Data set [3] deals with NUGC-3. As to the kind of experiment: Induction of apoptosis in human NUGC3 cells assessed as DNA fragmentation at 100 nM by ethidium bromide staining-based agarose gel electrophoresis. In kind it is functional, cell-based.
Data set [4] is filed under the species Bos taurus. Put plainly: Displacement of [3H]colchicine from bovine brain tubulin after 1 hr by scintillation counting.
Data set [5] can be described thus: Inhibition of bovine brain tubulin polymerization by turbidity assay. On the set-up: species or system Bos taurus.
The subject of data set [6] is P388. Put plainly: Anticancer activity against mouse P388 cells xenografted in DBA/2J mouse assessed as increase in mouse life span at 200 mg/kg, po administered daily for 9 consecutive days. In kind it is functional. Summed up:
(§1)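 Female DBA/2J mice, 5 weeks old, each given 1 × 10^6 P388 cells iv. Oral dosing by gavage (0.1 mL) started one day after inoculation. Compound was dissolved in DMSO and diluted in 0.5% carboxymethyl cellulose (final DMSO <0.5%). Groups of 7–8 mice; vehicle-only controls. Survival checked twice daily. Result is percentage increase in median survival time relative to the control group.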

Data set [7] relates to MKN-45. As to the kind of experiment: Ex vivo antiproliferative activity against human MKN45 cells xenografted in nude mouse assessed as drug concentration reducing 50% of BrdU labeling index after 96 hrs by immunostaining. In kind it is functional, cell-based. The conditions noted are these: MKN-45, 96 h. Summed up: (§2)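 MKN-45 or SW-480 cells (1 × 10^6) grown subcutaneously in nude mice to ~1 cm3; tumors cut into 1–2 mm pieces and histocultured on gelatin gels in MEM/DMEM with 10% FBS at 37 °C. After 3 days, exposed 96 h to 0.0001–10 μg/mL, then 40 μM BrdU for 48 h. Fixed, paraffin-sectioned, BrdU-immunostained with hematoxylin counterstain. Labeling index = BrdU-positive/total tumor cells; IC50 taken as concentration halving LI.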

In data set [8] the test system is SW480. Put plainly: Ex vivo antiproliferative activity against human SW480 cells xenografted in nude mouse assessed as BrdU incorporation into DNA at 10 ug/mL after 96 hrs by immunostaining. In kind it is functional, cell-based. Summed up:
as §2
Background: Xenograft models place foreign cells or tissue in a host animal.

The subject of data set [9] is MKN-45. As to the kind of experiment: Ex vivo antiproliferative activity against human MKN45 cells xenografted in nude mouse assessed as BrdU incorporation into DNA at 10 ug/mL after 96 hrs by immunostaining. In kind it is functional, cell-based. Summed up:
as §2

For data set [10], the system named is MKN-45. Put plainly: Ex vivo apoptotic activity in human MKN45 cells xenografted in nude mouse assessed as DNA fragmentation at 10 ug/mL after 96 hrs by immunostaining. The class given is functional, cell-based.
The test system of data set [11] is P388. Put plainly: Anticancer activity against mouse P388 cells xenografted in DBA/2J mouse assessed as increase in mouse life span at 2.5 mg/kg, iv administered daily for 4 consecutive days. The class given is functional. A digest of the protocol:
(§3)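 Female DBA/2J mice, 5 weeks old, each inoculated iv with 1 × 10^6 P388 cells (grown in RPMI 1640 with nonessential amino acids, 50 μM 2-mercaptoethanol, 10% FBS). Compound was given iv starting one day after inoculation. Groups of 7–8 mice plus vehicle controls, monitored twice daily. Percentage increase in life span calculated from median survival time, normalised to controls.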

Data set [12] concerns P388. Put plainly: Anticancer activity against mouse P388 cells xenografted in DBA/2J mouse assessed as increase in mouse life span at 25 mg/kg, po administered daily for 9 consecutive days. The class given is functional. A digest of the protocol:
as §1

Data set [13] concerns NUGC-3. As to the kind of experiment: Induction of microtubule arrangement aberration in human NUGC3 cells assessed as appearance of tubulin at 1 uM after 16 hrs FITC analysis. In kind it is functional, cell-based. Summed up: (§4)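 NUGC-3 cells exposed to 1 μM for 16 h, then fixed in 4% formaldehyde 10 min and blocked with BSA. Stained with monoclonal anti-β-tubulin (1:200, 4 °C overnight) followed by FITC anti-mouse IgG (1:300, 1 h), and for DNA with Hoechst 33258 (1 μg/mL in 0.1% Triton X-100, 5 min). Imaged by confocal laser-scanning microscopy. DMSO vehicle control included.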

Data set [14] deals with SW480. Put plainly: Ex vivo antiproliferative activity against human SW480 cells xenografted in nude mouse assessed as BrdU incorporation into DNA after 96 hrs by immunostaining. The class given is functional, cell-based. A digest of the protocol:
as §2

The test system of data set [15] is P388. Put plainly: Anticancer activity against mouse P388 cells xenografted in DBA/2J mouse assessed as increase in mouse life span at 7.5 mg/kg, iv administered daily for 4 consecutive days. The class given is functional. Summed up:
as §3

Data set [16] concerns P388. As to the kind of experiment: Anticancer activity against mouse P388 cells xenografted in DBA/2J mouse assessed as increase in mouse life span at 100 mg/kg, po administered daily for 9 consecutive days. In kind it is functional. Summed up: as §1
For data set [17], the system named is P388. As to the kind of experiment: Anticancer activity against mouse P388 cells xenografted in po dosed DBA/2J mouse assessed as increase in mouse life span administered daily for 9 consecutive days. In kind it is functional, organism-based. A digest of the protocol:
(§5)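 Female DBA/2J mice, 5 weeks old, inoculated iv with 1 × 10^6 P388 cells each; dosing began one day later, 7–8 mice per group. Compound in DMSO diluted into 0.5% carboxymethyl cellulose (final DMSO <0.5%). Regimens: iv 2.5 or 7.5 (mg/kg)/day for 4 days; po gavage (0.1 mL) 25–200 (mg/kg)/day for 9 days. Vehicle-only controls. Survival checked twice daily; increase in life span computed from median survival time normalized to controls.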

In data set [18] the test system is P388. Put plainly: Anticancer activity against mouse P388 cells xenografted in iv dosed DBA/2J mouse assessed as increase in mouse life span administered daily for 4 consecutive. The class given is functional, organism-based. A digest of the protocol: as §5
Data set [19] has as its system MKN-45. As to the kind of experiment: Ex vivo antiproliferative activity against human MKN45 cells xenografted in nude mouse assessed as BrdU incorporation into DNA after 96 hrs by immunostaining. The class given is functional, cell-based. A digest of the protocol: as §2
For data set [20], the system named is Mus musculus. As to the kind of experiment: Toxicity in DBA/2J mouse xenografted with mouse P388 cells assessed as body weight loss at 2.5 to 7.5 mg/kg, iv administered daily for 4 consecutive days. The class given is organism-based. On the set-up: dose 2.5-7.5 mg/kg, route intravenous. The conditions noted are these: in vivo.
Data set [21] relates to NUGC-3. As to the kind of experiment: Induction of apoptosis in human NUGC3 cells assessed as DNA fragmentation at 1 uM after 16 hrs by Hoechst 33258 staining-based confocal laser-scanning microscopy. In kind it is functional, cell-based. Summed up:
as §4

The test system of data set [22] is Mus musculus. Put plainly: Toxicity in DBA/2J mouse xenografted with mouse P388 cells assessed as body weight loss at 25 to 200 mg/kg, po administered daily for 9 consecutive days. The class given is organism-based. Further details: dose 25-200 mg/kg, route oral. The conditions noted are these: in vivo.

Experimental findings from ChEMBL document CHEMBL1157612, “Synthesis and biological activities of 2-amino-1-arylidenamino imidazoles as orally active anticancer agents” (J Med Chem, 2010) are described below.

As usually defined, the IC50 is the midpoint of a concentration-inhibition curve.

The structures appear in SMILES notation. Activity calls are given as the source filed them. The rule behind the calls is not given here.

Consider `COc1cc2c(c(OC)c1OC)-c1ccc(OC)c(=O)cc1[C@@H](NC(C)=O)CC2` [COLCHICINE], for which the half-maximal inhibitory concentration (IC50) in the data set on NUGC-3 [1] was determined as 10 nM.

Compound `Nc1nc(-c2ccc(-c3ccccc3)cc2)cn1/N=C/c1ccc(Cl)cc1` had a concentration for half-maximal inhibition (IC50) with NUGC-3 [1] of over 10000 nM.

In turn, `Nc1nc(-c2cccs2)cn1/N=C/c1ccc(Cl)cc1` returned a concentration for half-maximal inhibition (IC50) with NUGC-3 [1] of 80 nM.

`Nc1nc(-c2ccccc2)cn1/N=C/c1ccc(Cl)c(Cl)c1` registered an IC50 in the data set with NUGC-3 [1] of 740 nM.

As to `COc1ccccc1-c1cn(/N=C/c2ccc(Cl)cc2)c(N)n1`, half-maximal inhibition in the data set on NUGC-3 [1] (IC50) was put at 5200 nM.

`Nc1nc(-c2ccc(Cl)s2)cn1/N=C/c1ccc(Cl)cc1`: in the data set on NUGC-3 [1], the IC50 was found to be 3280 nM.

For `Nc1nc(-c2cccnc2)cn1/N=C/c1ccc(Cl)cc1`, the outcome in the data set listed under Bos taurus [2] and in the data set on NUGC-3 [3] was Active. Also, the IC50 in the data set with NUGC-3 [1] was 230 nM; in [5], 270 nM. The Activity entry in the data set listed under Bos taurus [4] is “Dose-dependent effect”.

`Nc1nc(-c2ccccc2)cn1/N=C/c1ccc(C(F)(F)F)cc1` yielded a half-maximal inhibitory concentration (IC50) in the data set on NUGC-3 [1] of 5770 nM.

`Cc1ccsc1/C=N/n1cc(-c2ccccc2)nc1N` had an IC50 in the data set with NUGC-3 [1] of 910 nM.

In the data set with NUGC-3 [1], `Nc1nc(-c2ccsc2)cn1/N=C/c1ccc(Cl)cc1` displayed an IC50 of 50 nM.

The compound `Nc1nc(-c2ccccc2)cn1/N=C/c1ccccc1Cl` had an IC50 with NUGC-3 [1] of 3970 nM.

`Nc1nc(-c2cccnc2)cn1/N=C/c1ccc(F)cc1`: the IC50 in the data set with NUGC-3 [1] came out at 60 nM.

The compound `Nc1nc(-c2ccccc2)cn1/N=C/c1ccc(Br)cc1` showed an IC50 with NUGC-3 [1] of 580 nM.

As to `Nc1nc(-c2ccccn2)cn1/N=C/c1ccc(Cl)cc1`, it took 310 nM to reach half-maximal inhibition in the data set on NUGC-3 [1] (IC50).

Regarding `Nc1nc(-c2ccccc2)cn1/N=C/c1ccnc2ccccc12`, in the data set on NUGC-3 [1], the half-inhibitory concentration (IC50) was over 10000 nM.

In the data set on NUGC-3 [1], `Nc1nc(-c2ccccc2)c(-c2ccccc2)n1/N=C/c1ccc(Cl)cc1` displayed an IC50 of over 10000 nM.

The compound `Nc1nc(-c2ccccc2)cn1/N=C/c1cccc(Cl)c1Cl` showed an IC50 with NUGC-3 [1] of 5120 nM.

In the data set on NUGC-3 [1], `Nc1nc(-c2nccs2)cn1/N=C/c1ccc(Cl)cc1` had an IC50 of 510 nM.

As for `Nc1nc(-c2ccccc2)cn1/N=C/c1ccc(F)cc1`, in the data set with P388 [6], the Activity is 110%. Further, the results for the half-inhibitory concentration (IC50) in the data set on NUGC-3 [1] and with MKN-45 [7] were 50 nM and 34000 nM, respectively. Besides, the result in the data set on SW480 [8], with MKN-45 [9] and in the data set on MKN-45 [10] was Active.

Consider `Nc1nc(-c2ccccc2)cn1/N=C/c1ccc(Cl)cc1`, for which the Activity was 17% in the data set with P388 [11]; 14% in the data set on P388 [12]; 114% in the data set with P388 [6]; “Dose-dependent effect” with SW480 [14]; 100% in the data set with P388 [15]; 71% in the data set on P388 [16]. Also, the Activity entry was “Dose-dependent effect” in the data set on P388 [17]; “Dose-dependent effect” in the data set on P388 [18]; “Dose-dependent effect” in the data set filed under Bos taurus [4]; “Dose-dependent effect” with MKN-45 [19]; “Non-toxic” with Mus musculus [20]; “Non-toxic” in the data set on Mus musculus [22]. The outcome in the data set filed under Bos taurus [2], in the data set on NUGC-3 [3], in the data set on NUGC-3 [13] and with NUGC-3 [21] was Active. The results for the half-maximal inhibitory concentration (IC50) (in the data set with NUGC-3 [1]; in the data set with MKN-45 [7]; in [5]) were 60 nM, 13000 nM and 2650 nM, respectively.

For `Nc1nc(-c2ccccc2)cn1/N=C/c1ccccc1`, in the data set on NUGC-3 [1], the midpoint of inhibition, the IC50, lay at 840 nM.
